ChEMBL document CHEMBL1154234, “Cytotoxic constituents of Soymida febrifuga from Myanmar” (J Nat Prod, 2009)

What was measured:
Assay type in all cases: functional, cell-based
HT-1080 = test: Cytotoxicity against human HT1080 cells after 72 hrs by MTT assay; details: HT-1080, 72 h
Procedure, shortened: (§1)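 Cells grown in MEMR with 10% FBS, 0.1% NaHCO3 and 1% antibiotic antimycotic; seeded 2 × 10^3/well and left 24 h at 37 °C, 5% CO2 to attach. Graded concentrations then added in medium for 72 h; MTT (0.5 mg/mL) for 2 h, formazan taken up in DMSO, absorbance at 550 nm. IC50 from means of three wells.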

A549 = test: Cytotoxicity against human A549 cells after 72 hrs by MTT assay; details: A549, 72 h; procedure, shortened: as §1
[1] = Cytotoxicity against mouse Colon 26-L5 cells after 72 hrs by MTT assay
Procedure, shortened: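 Murine colon 26-L5 cells kept in RPMI 1640 with 10% FBS, 0.1% NaHCO3, 1% antibiotic antimycotic. Plated at 2 × 10^3/well, 24 h attachment at 37 °C, 5% CO2, then varying concentrations for 72 h. Read-out: MTT (0.5 mg/mL) 2 h, DMSO extraction, 550 nm; IC50 from means of three wells.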

[2] = Cytotoxicity against mouse B16-BL6 cells after 72 hrs by MTT assay; details: B16-BL6, 72 h; procedure, shortened: as §1
HeLa = test: Cytotoxicity against human HeLa cells after 72 hrs by MTT assay; procedure, shortened: as §1
PANC-1 = test: Cytotoxicity against human PANC1 cells in nutrient-deprived condition after 24 hrs by WST8 assay
Procedure, shortened: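 PANC-1 seeded 2 × 10^4/well in DMEM, 24 h at 37 °C, 5% CO2; washed with PBS and switched to nutrient-deprived medium (or DMEM) with serial dilutions for 24 h. After PBS wash, DMEM with 10% WST-8 added for 3 h, absorbance at 450 nm. Viability vs blank and untreated control from three wells; PC50 reported.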

Compound	IC50 (HT-1080) [µM]	IC50 (A549) [µM]	IC50 [1] [µM]	IC50 [2] [µM]	IC50 (HeLa) [µM]	PC50 (PANC-1) [µM]	PC50 (PANC-1; Homo sapiens, PANC-1, 24 h) [µM]
COc1cccc2c1C(=O)c1c(O)c3c(c(O)c1C2=O)C[C@@](O)(C(=O)CO)C[C@@H]3O[C@H]1C[C@H](N)[C@H](O)[C@H](C)O1 [DOXORUBICIN]	0.41	0.84	3.12	3.07			
O=c1[nH]cc(F)c(=O)[nH]1 [FLUOROURACIL]	8.58	5.91	0.41	7.39	0.44		
O=C(CCc1ccc(O)cc1O)c1ccc(O)cc1	> 100	> 100	> 100	> 100	> 100	>100	
COc1ccc(CCC(=O)c2ccc(O)cc2)c(OC)c1	> 100	89.5	32.2	55.5	> 100	83.2	
COc1ccc(C[C@@H]2COc3cc(O)cc(O)c3C2=O)cc1	> 100	> 100	30.6	64.3	> 100		> 100
COc1cc(O)cc(OC)c1CCC(=O)c1ccc(O)cc1	67.2	42.9	40.2	84.4	49	69.7	
COc1cc(/C=C/c2ccc(O)cc2)cc(OC)c1 [PTEROSTILBENE]	93.4	71.7	2.96	15.9	9.43	44.4	
COc1cc(O)cc(/C=C/c2ccc(O)cc2)c1	89.1	91.8	35.8	> 100	48.4	71.4	
Oc1ccc([C@H]2CCc3ccc(O)cc3O2)cc1 [TUPICHINOL C]	50.1	94	43.9	> 100	93.4	>100	
Oc1ccc(C[C@H]2COc3cc(O)ccc3C2)cc1	79.6	> 100	44.5	> 100	> 100	79	
O=C(/C=C/c1ccccc1O)c1ccc(O)cc1O	40.4	89.9	28.9	> 100	89.1	>100	
COc1ccc2c(c1)O[C@H](c1ccc(O)cc1)CC2	> 100	> 100	52.8	40.8	> 100	74	
COc1cc(O)c(C)c2c1CC[C@H](c1ccc(O)cc1)O2	37	35.5	59.1	89.1	74	70.1	
COc1c(O)cc2c(c1O)C(=O)[C@H](Cc1ccc(O)cc1)CO2	96.2	> 100	89.5	> 100	> 100	>100	
COc1cc2c(cc1O)C[C@@H](Cc1ccc(O)cc1)CO2	17.5	19.1	22.2	75.4	37.8	63	
COc1cc(C(O)C(O)CO)ccc1O (centres undefined) [GUAIACYL GLYCEROL]	> 100	> 100	96.9	> 100	> 100	>100	
COc1ccc(C(=O)CCc2c(OC)cc(O)cc2OC)cc1	> 100	> 100	68.1	70.1	> 100	85.7	
COc1cc2cc(Cc3ccc(O)cc3)c(=O)oc2cc1O	40.3	88.1	61.8	> 100	69.5	86.7	
O=C1c2c(O)cc(O)cc2OC[C@H]1Cc1ccc(O)cc1	> 100	> 100	57.8	> 100	> 100	>100	
O=C1c2ccc(O)cc2OC[C@H]1Cc1ccc(O)cc1	> 100	> 100	69.3	99.6	> 100	>100	
O=C(O)c1ccc(O)cc1 [PARABEN]	> 100	> 100	33.3	63.3	36.2	>100	
COc1cc(O)cc2c1OC[C@H](Cc1ccc(O)cc1)C2	70.2	> 100	49.5	> 100	65.6	>100	
O=C1C[C@@H](c2ccccc2)Oc2cc(O)cc(O)c21 [PINOCEMBRIN]	72.8	> 100	71	> 100	> 100	72.9	
COc1ccc(CCC(=O)c2ccc(O)cc2)c(O)c1	> 100	12	81.4	57.8	46.1	>100	
Cc1c(O)ccc2c1O[C@@H](c1ccc(O)cc1)CC2	24.1	39.7	40.2	98.9	89.2	85.8	
COc1cc(O)ccc1C(=O)/C=C/c1ccc(O)cc1	26.7	66.5	14.1	49.9	33.3	>100	
O=C(/C=C/c1ccccc1)c1ccc(O)cc1O [2',4'-DIHYDROXYCHALCONE]	17	23.2	4.71	> 100	24.4	19	
